Calls of active or inactive are those of the source.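 How the source made its calls, unless noted: active means GFP response above 150% of the DMSO level; inconclusive means fewer than 70 events counted for a yeast strain; inactive means the rest.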
Tests used:
[1] = hit retest on RPL19A-GFP reporter strain – cell-based, S. cerevisiae, flow cytometry, cherry picks, mother/daughter gates, confirmation (AID 2270;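 active means GFP response below 50% of the DMSO control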); conditions: 3 h, at 10 µM, stronger effect = lower value, 100 = same GFP as DMSO wells
[2] = yeast TOR pathway reporter LAP4-GFP change – cell-based, cherry picks, flow cytometry, mother/daughter gates, confirmation (AID 2271;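 active means GFP response above 150% of the DMSO control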;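 further: ratio of sample to DMSO plate mean so 100% equals DMSO level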); conditions: S. cerevisiae LAP4-GFP strain, 3 h, at 10 µM, stronger effect = higher value, 100 means same as DMSO control
In short: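 System: Alexa 633-stained baker's yeast GFP-fusion strain; quantity: 0.2 OD600 cells; timing: compound exposure 3 h at 30 °C, end-over-end rotation; detection: HT flow cytometry, GFP fluorescence channel; measure: per-gate (all, mother, daughter) GFP response vs DMSO; control set: DMSO-only negative wells, rapamycin 400 ng/mL positive wells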

[3] = TOR pathway reporter MEP2-GFP, retest of hits – S. cerevisiae, flow cytometry GFP, cherry picks, confirmation (AID 2272;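 active means GFP response above 150% of the DMSO control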;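 further: ratio of well signal to plate DMSO mean so 100% equals DMSO level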); conditions: S. cerevisiae MEP2-GFP strain, 3 h, at 10 µM, stronger effect = higher value
[4] = yeast AGP1-GFP fluorescence change, single-dose – cell-based, flow cytometry, S. cerevisiae, cherry picks, confirmation (AID 2273);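 further: median GFP channel fluorescence over the whole cell population gate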; conditions: S. cerevisiae AGP1-GFP strain, 3 h, at 10 µM
[5] = TOR pathway CIT2 reporter hit retest – S. cerevisiae, GFP fusion, cherry picks, mother/daughter gates, confirmation (AID 2274); conditions: S. cerevisiae CIT2-GFP strain, flow cytometry, 3 h, at 10 µM, stronger effect = higher value
[6] = measured here: daughter cell gate
[7] = measured here: mother cell gate
[8] = measured here: daughter cell gate response
[9] = measured here: mother cell gate response

Structure (SMILES) | GFP response vs DMSO [1] | GFP response vs DMSO [1, 6] | GFP response vs DMSO [1, 7] | GFP response relative to DMSO [2] | GFP response relative to DMSO [2, 8] | GFP response relative to DMSO [2, 9] | GFP response vs DMSO [3] | GFP response, % of DMSO [4] | GFP response, % of DMSO [5] | GFP response, % of DMSO [5, 6] | GFP response, % of DMSO [5, 7]
COc1ccc(N2C(=O)C(Cl)=C(Oc3cccc(OC)c3)C2=O)cc1 | 90.9% (inactive) | 76.4% | 79.9% | 218% (active) | 203% | 227% | 105% (inactive) | 110% (inactive) | 98.4% (inactive) | 93.7% | 80.8%
C=CCn1c(C)c(/C=C/c2cc[n+](C)cc2)c2ccccc21 | 99.6% (inactive) | 99.8% | 98.1% | 133% (inactive) | 136% | 129% | 147% (inactive) | 101% (inactive) | 141% (inactive) | 142% | 139%
CC(C)(C)C(=O)NCC12C=CC(O1)C1C(=O)N(c3ccccc3)C(=O)C12 (stereo unspecified) | 94% (inactive) | 96.1% | 92.9% | 108% (inactive) | 108% | 111% | 110% (inactive) | 104% (inactive) | 106% (inactive) | 105% | 105%
CCc1cc(=O)oc2c(CN3CCCC3)c(O)c(Cl)cc12 | 97.6% (inactive) | 101% | 95.8% | 104% (inactive) | 105% | 100% | 110% (inactive) | 98.4% (inactive) | 107% (inactive) | 105% | 102%
O=C(c1ccccc1[N+](=O)[O-])n1cnc2ccccc21 | 100% (inactive) | 101% | 100% | 96.1% (inactive) | 98.2% | 96.2% | 94.4% (inactive) | 87.1% (inactive) | 117% (inactive) | 110% | 119%
Cc1ccc(-c2csc3ncn(Cc4ccc(C(=O)O)cc4)c(=O)c23)cc1C | 98.8% (inactive) | 97.3% | 99% | 117% (inactive) | 114% | 120% | 105% (inactive) | 116% (inactive) | 106% (inactive) | 105% | 107%
O=C(COC(=O)c1cccs1)Nc1nc(-c2ccccc2)cs1 | 97% (inactive) | 95.6% | 98.4% | 99.2% (inactive) | 99.2% | 99.3% | 96.2% (inactive) | 99.1% (inactive) | 99.7% (inactive) | 99.1% | 96.1%
COc1ccc(OC)c(CNC(=O)CCC(=O)N2Cc3cccc(OC)c3Oc3ncccc32)c1 | 102% (inactive) | 100% | 101% | 90.6% (inactive) | 94.2% | 95.2% | 105% (inactive) | 109% (inactive) | 102% (inactive) | 101% | 103%
Cc1ccccc1CN1CCSc2sccc2C1=O | 95.9% (inactive) | 94.2% | 97.3% | 106% (inactive) | 105% | 113% | 95.7% (inactive) | 97.2% (inactive) | 97.8% (inactive) | 94.8% | 98.7%
CCCOc1ccc(C(=O)NNC(=S)NC(=O)CC)cc1 | 126% (inactive) | 103% | 117% | 181% (active) | 120% | 169% | 139% (inactive) | 130% (inactive) | 132% (inactive) | 121% | 117%
CC(C)c1nnc(-c2ccc(Cl)cc2)c(N(C)C)n1 | 98.9% (inactive) | 99.3% | 97.8% | 98.9% (inactive) | 96% | 99.5% | 103% (inactive) | 106% (inactive) | 100% (inactive) | 101% | 100%
C/C(CC(=O)Nc1cc(C)ccn1)=N\NC(=O)c1cccc(F)c1 | 98.6% (inactive) | 97.5% | 98.7% | 97.4% (inactive) | 97.2% | 99.3% | 100% (inactive) | 94.1% (inactive) | 93.9% (inactive) | 94.8% | 93.4%
CCOc1cc(-c2noc(-c3cccnc3)n2)ccc1OC | 95.8% (inactive) | 94.7% | 95% | 98.9% (inactive) | 99% | 100% | 103% (inactive) | 100% (inactive) | 106% (inactive) | 103% | 106%
O=C(CSc1nnc(-c2ccccn2)n1Cc1ccccc1)N1CCOCC1 | 103% (inactive) | 102% | 102% | 105% (inactive) | 107% | 105% | 108% (inactive) | 101% (inactive) | 104% (inactive) | 105% | 105%
Cc1ccc(C(=O)O/N=C(\N)Cc2cccs2)c(Cl)c1 | 104% (inactive) | 102% | 99.3% | 125% (inactive) | 114% | 123% | 105% (inactive) | 70.7% (inactive) | 129% (inactive) | 117% | 129%
Cc1ccc(C=C2C(Cl)=C(Cl)C(Cl)=C2Cl)cc1 | 103% (inactive) | 102% | 97.7% | 148% (inactive) | 139% | 161% | 114% (inactive) | 105% (inactive) | 106% (inactive) | 105% | 94.7%
COc1ccc(C(=O)C2CCCN(C(=O)c3cccs3)C2)cc1F (stereo unspecified) | 102% (inactive) | 101% | 101% | 98.2% (inactive) | 99.1% | 98.4% | 99% (inactive) | 103% (inactive) | 100% (inactive) | 103% | 99.3%
CCOC(=O)c1csc(Nc2nc3ccc(F)cc3s2)n1 | 94.6% (inactive) | 95.2% | 94.2% | 103% (inactive) | 102% | 104% | 99% (inactive) | 93.4% (inactive) | 95.9% (inactive) | 97.4% | 95.6%
COc1ccc(C(=O)Nc2c(N)nc[nH]c2=O)cc1 | 102% (inactive) | 99.3% | 99% | 97% (inactive) | 97.5% | 97.3% | 105% (inactive) | 103% (inactive) | 105% (inactive) | 103% | 102%
COc1ccc(/C=C/C(=O)c2c(O)cc(C)oc2=O)c(OC)c1 | 104% (inactive) | 101% | 103% | 102% (inactive) | 101% | 103% | 103% (inactive) | 100% (inactive) | 95.9% (inactive) | 95.6% | 90.7%
CC1CN(c2nnnn2-c2ccccc2)CC(C)O1 (stereo unspecified) | 99% (inactive) | 99.1% | 99.8% | 102% (inactive) | 101% | 100% | 96.2% (inactive) | 100% (inactive) | 101% (inactive) | 103% | 99.7%
Cc1ccc(/C=C/C(=O)c2ccccc2)cc1 | 97.4% (inactive) | 96.7% | 98.3% | 100% (inactive) | 102% | 99.5% | 99.5% (inactive) | 102% (inactive) | 102% (inactive) | 100% | 99.1%
Cc1ccc(SC(=O)c2c(C)noc2-c2cc(C)on2)cc1 | 103% (inactive) | 102% | 104% | 120% (inactive) | 120% | 121% | 126% (inactive) | 107% (inactive) | 124% (inactive) | 124% | 121%
Cn1ncc(N2CCN(S(=O)(=O)c3ccc(Br)cc3)CC2)c(Cl)c1=O | 98.2% (inactive) | 97.9% | 98.7% | 96.7% (inactive) | 96% | 95.1% | 107% (inactive) | 99.3% (inactive) | 98.3% (inactive) | 101% | 97.3%
O=C(c1cccc(COCC(F)(F)C(F)F)c1)N1CCN(c2ccccc2)CC1 | 101% (inactive) | 101% | 102% | 100% (inactive) | 97.9% | 97.5% | 104% (inactive) | 102% (inactive) | 97.8% (inactive) | 96.4% | 98%
O=[N+]([O-])c1ccc(N2CCN(CCO)CC2)cc1Sc1ccccn1 | 97.8% (inactive) | 99.5% | 98% | 94.1% (inactive) | 96% | 95.4% | 99.3% (inactive) | 96.1% (inactive) | 101% (inactive) | 101% | 102%

Reference: PubChem BioAssay
